Laboratory results as given in ChEMBL document CHEMBL1121744, “Synthesis and antihypertensive activity of a series of 8-substituted 1-oxa-3,8-diazaspiro[4.5]decan-2-ones” (J Med Chem, 1981).
“And” between values parts separate entries of the source, which are not always exact repeats. Identical values can stand only once.

Tests used:
Canis familiaris [1] = assay: Percent inhibition of the pressor responses to 7.5 ug/kg iv phenylephrine in pentobarbital-anesthetized dogs for a dose of 1 mg/kg; type: functional; conditions: Canis lupus familiaris
Procedure, shortened: (§1)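 Pentobarbital-anesthetized dogs (35 mg/kg iv) with femoral arterial pressure recording. Epinephrine (1 μg/kg), norepinephrine (0.75 μg/kg) and phenylephrine (7.5 μg/kg) iv challenges were given about every 10 min before and after rising iv test doses, which were spaced 90 min apart. Value is % inhibition of the pressor response.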

Canis familiaris [2] = assay: Change in mean arterial pressure in anesthetized dogs for a dose of 10 mg/kg; type: functional, Canis lupus familiaris, Artery
Procedure, shortened: (§2)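 Dogs anesthetized with sodium pentobarbital (35 mg/kg iv), femoral artery cannulated for pressure, ECG-triggered heart rate, femoral vein for dosing. Rising iv doses were given 90 min apart, and each dose is the full dose, not cumulative. Value is the maximal mean arterial pressure change 10–15 min after each dose, two dogs per compound, ±3 mmHg. Saline served as control.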

Canis familiaris [3] = assay: Change in mean arterial pressure in anesthetized dogs for a dose of 0.1 mg/kg; type: functional, Canis lupus familiaris, Artery; procedure, shortened: as §2
Canis familiaris [4] = assay: (§3) Percent inhibition of the pressor responses to 1 ug/kg iv Epinephrine in pentobarbital-anesthetized dogs for a dose of 10 mg/kg; type: functional; conditions: Canis lupus familiaris
Procedure, shortened: (§4)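 Dogs anesthetized with sodium pentobarbital 35 mg/kg iv; femoral artery cannulated for blood pressure, femoral vein for dosing. Epinephrine 1 μg/kg iv given at about 10-min intervals before and after increasing test doses. Test doses given iv at 90-min intervals. Result is per cent inhibition of the pressor response.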

Canis familiaris [5] = assay: Percent inhibition of the pressor responses to 7.5 ug/kg iv phenylephrine in pentobarbital-anesthetized dogs for a dose of 0.1 mg/kg; type: functional; conditions: Canis lupus familiaris; procedure, shortened: as §1
Canis familiaris [6] = assay: Percent inhibition of the pressor responses to 0.75 ug/kg iv norepinephrine in pentobarbital-anesthetized dogs for a dose of 10 mg/kg; type: functional; conditions: Canis lupus familiaris; procedure, shortened: as §1
Canis familiaris [7] = assay: Percent inhibition of the pressor responses to 0.75 ug/kg iv norepinephrine in pentobarbital-anesthetized dogs for a dose of 1 mg/kg; type: functional; conditions: Canis lupus familiaris; procedure, shortened: as §1
Rattus norvegicus [8] = assay: Antihypertensive activity as percentage fall in systolic blood pressure in spontaneously hypertensive rats after a period of 1 hr for a dose of 50 mg/kg; type: functional, Artery
Procedure, shortened: (§5)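 Male Okamoto-Aoki SHR, trained, in groups of four matched for mean systolic pressure; one group per run received water vehicle. Oral dosing in water (0.1 mL per 10 g) on two consecutive mornings. After the day-2 dose, rats were restrained at 30.0 ± 1.0 °C. Systolic pressure was read by tail cuff (inflated to 300 mmHg, first pulse) at 1–4 h. % fall is versus the untreated control group, by 1-tail t test (p ≤ 0.05).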

Canis familiaris [9] = assay: (§6) Percent inhibition of the pressor responses to 1 ug/kg iv Epinephrine in pentobarbital-anesthetized dogs for a dose of 0.1 mg/kg; type: functional; conditions: Canis lupus familiaris; procedure, shortened: as §4
Canis familiaris [10] = assay: Percent inhibition of the pressor responses to 1 ug/kg iv Epinephrine in pentobarbital-anesthetized dogs for a dose of 1 mg/kg; type: functional; conditions: Canis lupus familiaris; procedure, shortened: as §1
[11] = Distribution coefficient between 1-Octanol and phosphate buffer at pH7.4; type: physicochemical; conditions: 1-octanol/phosphate buffer, pH 7.4
Rattus norvegicus [12] = assay: Antihypertensive activity as percentage fall in systolic blood pressure in spontaneously hypertensive rats after a period of 4 hr for a dose of 50 mg/kg po; type: functional, Artery; procedure, shortened: as §5
Rattus norvegicus [13] = assay: Percentage fall in systolic blood pressure in spontaneously hypertensive rats after 3 h following 50 mg/kg p.o.; type: functional, Artery; conditions: route oral; procedure, shortened: as §5
Rattus norvegicus [14] = assay: Percentage fall in systolic blood pressure in spontaneously hypertensive rats after 2 hr following 50 mg/kg p.o.; type: functional, Artery; conditions: route oral; procedure, shortened: as §5
Canis familiaris [15] = assay: Percent inhibition of the pressor responses to 0.75 ug/kg iv norepinephrine in pentobarbital-anesthetized dogs for a dose of 5.0 mg/kg; type: functional; conditions: Canis lupus familiaris; procedure, shortened: as §1
Canis familiaris [16] = assay: Change in mean arterial pressure in anesthetized dogs for a dose of 1 mg/kg; type: functional, Canis lupus familiaris, Artery; procedure, shortened: as §2
Canis familiaris [17] = assay: Percent inhibition of the pressor responses to 7.5 ug/kg iv phenylephrine in pentobarbital-anesthetized dogs for a dose of 10 mg/kg; type: functional; conditions: Canis lupus familiaris; procedure, shortened: as §1
Canis familiaris [18] = assay: as §6; type: functional; conditions: Canis lupus familiaris; procedure, shortened: as §1; remark: listed apart in the source
Canis familiaris [19] = assay: as §3; type: functional; conditions: Canis lupus familiaris; procedure, shortened: as §1; remark: listed apart in the source
Canis familiaris [20] = assay: Percent inhibition of the pressor responses to 0.75 ug/kg iv norepinephrine in pentobarbital-anesthetized dogs for a dose of 0.1 mg/kg; type: functional; conditions: Canis lupus familiaris; procedure, shortened: as §1
Rattus norvegicus [21] = assay: Antihypertensive activity as percentage fall in systolic blood pressure in spontaneously hypertensive rats after a period of 2 hr for a dose of 12.5 mg/kg po; type: functional, Artery; procedure, shortened: as §5
Rattus norvegicus [22] = assay: Antihypertensive activity as percentage fall in systolic blood pressure in spontaneously hypertensive rats after a period of 4 hr for a dose of 12.5 mg/kg po; type: functional, Artery; procedure, shortened: as §5
Rattus norvegicus [23] = assay: Antihypertensive activity as percentage fall in systolic blood pressure in spontaneously hypertensive rats after a period of 1 hr for a dose of 12.5 mg/kg po; type: functional, Artery; procedure, shortened: as §5
Rattus norvegicus [24] = assay: Antihypertensive activity as percentage fall in systolic blood pressure in spontaneously hypertensive rats after a period of 3 hr for a dose of 12.5 mg/kg po; type: functional, Artery; procedure, shortened: as §5

For `Cc1ccc(N(CC2=NCCN2)c2cccc(O)c2)cc1` [PHENTOLAMINE], the inhibition in vivo at 1 mg/kg (Canis familiaris [1]) was 86%, the MAP (Canis familiaris [2]) was -33 mmHg and the MAP (Canis familiaris [3]) was -9 mmHg. For the same compound, the inhibition in vivo at 10 mg/kg (Canis familiaris [4]) was > 100%, the inhibition in vivo at 0.1 mg/kg (Canis familiaris [5]) was 42% and the inhibition in vivo at 10 mg/kg (Canis familiaris [6]) was > 100%. For the same compound, the inhibition in vivo at 1 mg/kg (Canis familiaris [7]) was > 100%, the “Decrease in blood pressure” value (Rattus norvegicus [8]) was 37% and the inhibition in vivo at 0.1 mg/kg (Canis familiaris [9]) was 41%. For the same compound, the inhibition in vivo at 1 mg/kg (Canis familiaris [10]) was > 100%, the logD [11] was 0.82 and the “Decrease in blood pressure” value (Rattus norvegicus [12]) was 16%. For the same compound, the “Decrease in blood pressure” value (Rattus norvegicus [13]) was 19%, the “Decrease in blood pressure” value (Rattus norvegicus [14]) was 30% and the inhibition in vivo at 5 mg/kg (Canis familiaris [15]) was > 100%. For the same compound, the MAP (Canis familiaris [16]) was -11 mmHg and the inhibition in vivo at 10 mg/kg (Canis familiaris [17]) was 100%.

`O=C(NC1CCN(CCc2c[nH]c3ccccc23)CC1)c1ccccc1` [INDORAMIN] gave an inhibition in vivo at 1 mg/kg (Canis familiaris [1]) of 83%, an MAP (Canis familiaris [2]) of -38 mmHg and an inhibition in vivo at 0.1 mg/kg (Canis familiaris [18]) of 74%. The MAP (Canis familiaris [3]) was -5 mmHg, the inhibition in vivo at 10 mg/kg (Canis familiaris [19]) was > 100% and the inhibition in vivo at 0.1 mg/kg (Canis familiaris [5]) was 65%. For the same compound, the inhibition in vivo at 1 mg/kg (Canis familiaris [7]) was 23%, the “Decrease in blood pressure” value (Rattus norvegicus [8]) was 33% and the inhibition in vivo at 1 mg/kg (Canis familiaris [10]) was 92%. For the same compound, the logD [11] was 2.13, the inhibition in vivo at 0.1 mg/kg (Canis familiaris [20]) was 21% and the “Decrease in blood pressure” value (Rattus norvegicus [13]) was 13%. The “Decrease in blood pressure” value (Rattus norvegicus [14]; 50 mg/kg) was 20% and 11%, the MAP (Canis familiaris [16]) was -28 mmHg and the inhibition in vivo at 10 mg/kg (Canis familiaris [17]) was 93%.

For `CCC1NC(=O)OC12CCN(CC1COc3ccccc3O1)CC2` (centres undefined), the “Decrease in blood pressure” value (Rattus norvegicus [21]) was 14%, the “Decrease in blood pressure” value (Rattus norvegicus [22]) was -11% and the “Decrease in blood pressure” value (Rattus norvegicus [8]) was 51%. The “Decrease in blood pressure” value (Rattus norvegicus [23]) was 22%, the “Decrease in blood pressure” value (Rattus norvegicus [24]) was -13% and the “Decrease in blood pressure” value (Rattus norvegicus [13]) was 42%. For the same compound, the “Decrease in blood pressure” value (Rattus norvegicus [14]; 50 mg/kg) was 54% and 42%.
